Measurements from ChEMBL document CHEMBL2040729, “Lead optimization of 17β-HSD1 inhibitors of the (hydroxyphenyl)naphthol sulfonamide type for the treatment of endometriosis” (J Med Chem, 2012).

Columns and labels:
[1] = biological target: T1, Estrogen receptor (Homo sapiens) (UniProt P03372); experiment: Relative binding affinity to human recombinant ERalpha receptor using [3H]E2 as substrate after 1 hr by liquid scintillation counting relative to E2
T1 sequence (whole entry): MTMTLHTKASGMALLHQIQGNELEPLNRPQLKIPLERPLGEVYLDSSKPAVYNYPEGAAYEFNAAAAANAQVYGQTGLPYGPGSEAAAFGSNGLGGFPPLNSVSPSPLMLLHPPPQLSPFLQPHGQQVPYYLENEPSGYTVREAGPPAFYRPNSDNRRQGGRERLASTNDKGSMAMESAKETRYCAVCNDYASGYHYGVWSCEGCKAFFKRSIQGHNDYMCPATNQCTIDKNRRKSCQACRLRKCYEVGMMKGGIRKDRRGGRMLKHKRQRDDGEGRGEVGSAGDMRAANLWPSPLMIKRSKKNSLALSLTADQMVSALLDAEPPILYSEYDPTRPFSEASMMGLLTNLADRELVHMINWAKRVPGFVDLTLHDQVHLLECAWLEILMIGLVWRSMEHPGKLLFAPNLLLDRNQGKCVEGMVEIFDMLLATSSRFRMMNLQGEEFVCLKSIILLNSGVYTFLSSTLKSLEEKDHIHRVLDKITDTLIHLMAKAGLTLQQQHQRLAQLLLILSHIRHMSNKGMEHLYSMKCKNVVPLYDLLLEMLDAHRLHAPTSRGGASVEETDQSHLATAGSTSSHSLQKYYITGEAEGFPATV
Method in brief: (§1)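 Recombinant human ERα or ERβ (0.25 pmol) incubated 1 h at rt with [3H]-E2 (10 nM) and compound in DMSO (5% final). Nonspecific binding defined with diethylstilbestrol 10 μM. Bound complex captured on hydroxyapatite, washed, resuspended in ethanol, counted by liquid scintillation. Concentrations displacing 50% of bound label compared with E2, which is set at 100%.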

[2] = species: Callithrix jacchus; experiment: Inhibition of mormoset placenta cytosolic 17betaHSD1 using [3H]E1 as substrate at 50 nM after 10 mins by radioflow detection assay
[3] = biological target: T2, 17-beta-hydroxysteroid dehydrogenase type 2 (Homo sapiens, UniProt P37059); experiment: Inhibition of human placenta microsomal 17betaHSD2 using [3H]E2 as substrate after 20 mins by radioflow detection assay
T2 sequence (P37059 whole entry): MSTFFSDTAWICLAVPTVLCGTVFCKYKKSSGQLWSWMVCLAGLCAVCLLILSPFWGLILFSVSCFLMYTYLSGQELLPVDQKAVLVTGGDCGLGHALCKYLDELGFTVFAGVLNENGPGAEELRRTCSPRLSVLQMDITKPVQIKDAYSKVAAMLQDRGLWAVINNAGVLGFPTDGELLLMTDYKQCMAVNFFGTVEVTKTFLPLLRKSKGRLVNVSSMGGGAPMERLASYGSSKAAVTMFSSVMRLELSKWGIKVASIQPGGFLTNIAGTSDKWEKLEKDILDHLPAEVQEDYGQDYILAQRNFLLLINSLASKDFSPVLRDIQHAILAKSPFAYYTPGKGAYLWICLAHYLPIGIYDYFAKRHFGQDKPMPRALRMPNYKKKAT
Method in brief: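 Microsomal (pellet) fraction of fresh human placenta incubated with NAD+ 1500 μM, compound, and unlabeled + [3H]-E2 (500 nM final) for 20 min at 37 °C. Stopped with 1 mM HgCl2, ether-extracted. Steroids separated by HPLC with radioflow detection, conversion computed. Mean of three determinations.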

[4] = biological target: T3, 17-beta-hydroxysteroid dehydrogenase type 1 (Homo sapiens, UniProt P14061); experiment: Inhibition of human placenta cytosolic 17betaHSD1 using [3H]E1 as substrate after 10 mins by radioflow detection assay
T3 sequence (P14061 whole entry): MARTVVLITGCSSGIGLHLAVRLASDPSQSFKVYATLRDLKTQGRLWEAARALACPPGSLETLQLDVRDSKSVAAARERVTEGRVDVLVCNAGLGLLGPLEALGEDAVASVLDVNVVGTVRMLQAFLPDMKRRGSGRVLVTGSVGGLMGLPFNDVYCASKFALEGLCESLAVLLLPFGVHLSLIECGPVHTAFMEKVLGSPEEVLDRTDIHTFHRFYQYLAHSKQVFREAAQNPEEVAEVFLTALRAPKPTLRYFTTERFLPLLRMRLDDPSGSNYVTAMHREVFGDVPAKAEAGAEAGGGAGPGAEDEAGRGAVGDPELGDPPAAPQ
Method in brief: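 Cytosolic 17β-HSD1 from fresh human placenta, obtained by ammonium sulfate precipitation. Incubated at 37 °C in 50 mM phosphate buffer with 20% glycerol and EDTA, with NADH 500 μM and compound (DMSO 1% final). Started with unlabeled + [3H]-E1 (500 nM final), stopped after 10 min with HgCl2, ether-extracted. E1/E2 quantified by radioflow HPLC as % conversion. At least three independent experiments.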

[5] = species: Callithrix jacchus; experiment: Inhibition of mormoset placenta microsomal 17betaHSD2 using [3H]E2 as substrate at 50 nM after 20 mins by radioflow detection assay
[6] = biological target: T3, 17-beta-hydroxysteroid dehydrogenase type 1; experiment: Inhibition of 17betaHSD1 in human T47D cells using [3H]E1 as substrate incubated for 30 mins prior to substrate addition measured after 30 mins by radioflow detection assay; format: cell-based
Method in brief: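 T47D cells kept in RPMI 1640 with 10% FCS, glutamine, insulin-zinc, pyruvate, antibiotics. Seeded at 5 × 10^5 cells/well in DMEM with FCS, switched to serum-free DMEM after 24 h. Compound added in DMSO (1% final), 30 min preincubation at 37 °C, 5% CO2. Then unlabeled + [3H]-E1 (50 nM final) for 30 min. Steroids extracted into diethylether. Mean of three determinations.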

[7] = biological target: Estrogen receptor beta (Homo sapiens) (UniProt Q92731); experiment: Relative binding affinity to human recombinant ERbeta receptor using [3H]E2 as substrate after 1 hr by liquid scintillation counting relative to E2; method in brief: as §1
Chain of Estrogen receptor beta (Homo sapiens) (Q92731 whole entry): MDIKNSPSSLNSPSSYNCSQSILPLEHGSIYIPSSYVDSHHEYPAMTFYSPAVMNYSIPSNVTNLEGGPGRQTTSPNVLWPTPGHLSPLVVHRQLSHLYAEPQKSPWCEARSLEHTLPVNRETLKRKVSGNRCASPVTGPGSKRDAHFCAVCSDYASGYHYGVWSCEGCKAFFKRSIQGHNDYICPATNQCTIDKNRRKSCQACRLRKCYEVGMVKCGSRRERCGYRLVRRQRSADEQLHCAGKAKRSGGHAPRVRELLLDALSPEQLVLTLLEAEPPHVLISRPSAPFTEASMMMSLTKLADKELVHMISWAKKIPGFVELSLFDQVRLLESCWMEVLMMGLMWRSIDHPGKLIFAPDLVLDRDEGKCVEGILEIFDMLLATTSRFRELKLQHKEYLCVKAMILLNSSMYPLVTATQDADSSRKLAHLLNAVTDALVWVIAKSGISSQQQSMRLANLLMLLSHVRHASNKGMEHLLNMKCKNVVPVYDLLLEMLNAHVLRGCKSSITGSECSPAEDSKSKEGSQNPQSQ

[8] = biological target: T4, 17-beta-hydroxysteroid dehydrogenase type 1 (Homo sapiens) (UniProt P14061); experiment: Inhibition of human placenta cytosolic 17betaHSD1 using [3H]E1 as substrate at 10 nM after 10 mins by radioflow detection assay
T4 sequence (whole entry): T3 sequence (P14061 whole entry)

SMILES	RBA [1] [%]	inhibition [2] [%]	IC50 [3] [nM]	IC50 [4] [nM]	inhibition [5] [%]	IC50 [6] [nM]	RBA [7] [%]	inhibition [8] [%]
CC(=O)Nc1ccc(S(=O)(=O)Nc2cccc(-c3c(O)ccc4cc(-c5cccc(O)c5)ccc34)c2)cc1	< 0.1	31	408	12	< 10	240	< 0.1	–
O=S(=O)(Nc1cccc(-c2c(O)ccc3cc(-c4cccc(O)c4)ccc23)c1)c1ccc(F)cc1	< 0.1	24	834	53	20	637	< 0.1	–
O=S(=O)(c1ccccc1)n1ccc2ccc(-c3c(O)ccc4cc(-c5cccc(O)c5)ccc34)cc21	–	14	996	519	12	–	–	–
N#Cc1cccc(S(=O)(=O)Nc2cccc(-c3c(O)ccc4cc(-c5cccc(O)c5)ccc34)c2)c1	< 0.1	11	607	30	< 10	402	< 0.1	> 30
O=S(=O)(Nc1cccc(-c2c(O)ccc3cc(-c4cccc(O)c4)ccc23)c1)c1ccc2ncccc2c1	< 0.1	38	535	92	13	498	< 0.1	> 30
O=[N+]([O-])c1ccc(S(=O)(=O)Nc2cccc(-c3c(O)ccc4cc(-c5cccc(O)c5)ccc34)c2)cc1	< 0.1	28	1060	49	13	753	< 0.1	> 30
O=S(=O)(Nc1cccc(-c2c(O)ccc3cc(-c4cccc(O)c4)ccc23)c1)c1ccccc1F	< 0.1	19	749	29	< 10	429	< 0.1	–
Cc1cccc(S(=O)(=O)Nc2cccc(-c3c(O)ccc4cc(-c5cccc(O)c5)ccc34)c2)c1	< 0.1	< 10	446	33	11	440	< 0.1	–
N#Cc1ccc(S(=O)(=O)Nc2cccc(-c3c(O)ccc4cc(-c5cccc(O)c5)ccc34)c2)cc1	< 0.1	25	825	25	30	555	< 0.1	–
O=S(=O)(Nc1cccc(-c2c(O)ccc3cc(-c4cccc(O)c4)ccc23)c1)c1cccs1	< 0.1	25	1100	28	18	316	< 0.1	> 30

Stronger by IC50 [3], values ahead:

RBA [1] [%]	inhibition [2] [%]	IC50 [3] [nM]	IC50 [4] [nM]	inhibition [5] [%]	IC50 [6] [nM]	RBA [7] [%]	inhibition [8] [%]	SMILES
< 0.1	16	374	20	17	396	< 0.1	> 30	O=[N+]([O-])c1cccc(S(=O)(=O)Nc2cccc(-c3c(O)ccc4cc(-c5cccc(O)c5)ccc34)c2)c1
< 0.1	< 10	352	19	30	1010	< 0.1	–	O=S(=O)(Nc1cccc(-c2c(O)ccc3cc(-c4cccc(O)c4)ccc23)c1)c1ccc(O)cc1
< 0.1	16	371	690	36	–	< 0.1	–	O=[N+]([O-])c1ccc(S(=O)(=O)Nc2cccc(-c3c(O)ccc4cc(-c5cccc(O)c5)ccc34)c2)c([N+](=O)[O-])c1
< 0.1	< 10	396	22	33	462	< 0.1	> 30	O=S(=O)(Nc1cccc(-c2c(O)ccc3cc(-c4cccc(O)c4)ccc23)c1)c1cccc(F)c1
< 0.1	20	188	31	< 10	525	< 0.1	–	Cc1ccccc1S(=O)(=O)Nc1cccc(-c2c(O)ccc3cc(-c4cccc(O)c4)ccc23)c1
< 0.1	14	223	46	17	646	< 0.1	> 30	O=S(=O)(Nc1cccc(-c2c(O)ccc3cc(-c4cccc(O)c4)ccc23)c1)c1cc(F)c(Br)cc1F
< 0.1	< 10	238	17	21	462	< 0.1	> 30	O=[N+]([O-])c1ccccc1S(=O)(=O)Nc1cccc(-c2c(O)ccc3cc(-c4cccc(O)c4)ccc23)c1
< 0.1	79	391	32	43	1100	< 0.1	–	O=S(=O)(c1ccccc1)n1ccc2c(-c3c(O)ccc4cc(-c5cccc(O)c5)ccc34)cccc21
< 0.1	< 10	213	74	< 10	–	< 0.1	> 30	O=S(=O)(Nc1cccc(-c2c(O)ccc3cc(-c4cccc(O)c4)ccc23)c1)c1ccc(Br)cc1OC(F)(F)F
< 0.1	< 10	367	35	11	633	< 0.1	–	Cc1ccc(S(=O)(=O)Nc2cccc(-c3c(O)ccc4cc(-c5cccc(O)c5)ccc34)c2)cc1
